Measurements as given in ChEMBL document CHEMBL4609978, “Synthesis and evaluation of 2'-dihalo ribonucleotide prodrugs with activity against hepatitis C virus” (Bioorg Med Chem, 2020).
pEC50: −log10 of the molar value. ≈ marks a conversion by molar mass, not a printed value.

What was measured:
Hepatitis C virus [1] = experiment: Antiviral activity against HCV genotype 1a H77 infected in human HuH7 replicon cells assessed as inhibition of viral replication after 3 days by luciferase reporter gene assay; assay type: functional, organism-based, Hepacivirus hominis; details: subtype 1a H77, Huh-7, 72 h
Procedure, shortened: (§1)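 Stable subgenomic replicon cell lines (genotype 1a-H77 or 1b-Con1) carrying a luciferase reporter; compounds added in DMEM with 5% FBS, cells incubated 3 days with or without compound, then lysed and luciferase activity read; EC50 from nonlinear regression fit to 4-parameter logistic equation.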

Hepatitis C virus [2] = experiment: Antiviral activity against HCV genotype 1b Con1 infected in human HuH7 replicon cells assessed as inhibition of viral replication after 3 days by luciferase reporter gene assay; assay type: functional, organism-based, Hepacivirus hominis; details: subtype 1b Con1, Huh-7, 72 h; procedure, shortened: as §1
[3] = Cytotoxicity against human HuH7 cells assessed as reduction in cell viability; assay type: cell-based, Huh-7; details: read-out: TD50 (the source's name)
Hepatitis C virus [4] = experiment: Antiviral activity against HCV genotype 1b Con1 expressing wild type NS5B infected in human HuH7 replicon cells assessed as inhibition of viral replication after 4 days by luciferase reporter gene based assay; assay type: functional, organism-based, Hepacivirus hominis; details: subtype 1b Con1, Huh-7, 96 h
Hepatitis C virus [5] = experiment: Antiviral activity against HCV genotype 1b Con1 expressing NS5B S282T mutant infected in human HuH7 replicon cells assessed as inhibition of viral replication after 4 days by luciferase reporter gene based assay; assay type: functional, organism-based, Hepacivirus hominis; details: subtype 1b Con1, Huh-7, 96 h
Hepatitis C virus [6] = experiment: Antiviral activity against HCV genotype 2a expressing wild type NS5B infected in human HuH7 replicon cells assessed as inhibition of viral replication after 4 days by luciferase reporter gene based assay; assay type: functional, organism-based, Hepacivirus hominis; details: subtype 2a, Huh-7, 96 h
Hepatitis C virus [7] = experiment: Antiviral activity against HCV genotype 2a expressing NS5B S282T mutant infected in human HuH7 replicon cells assessed as inhibition of viral replication after 4 days by luciferase reporter gene based assay; assay type: functional, organism-based, Hepacivirus hominis; details: subtype 2a, Huh-7, 96 h
Hepatitis C virus [8] = experiment: Antiviral activity against HCV genotype 3a expressing wild type NS5B infected in human HuH7 replicon cells assessed as inhibition of viral replication after 4 days by luciferase reporter gene based assay; assay type: functional, organism-based, Hepacivirus hominis; details: subtype 3a, Huh-7, 96 h
Hepatitis C virus [9] = experiment: Antiviral activity against HCV genotype 3a expressing NS5B S282T mutant infected in human HuH7 replicon cells assessed as inhibition of viral replication after 4 days by luciferase reporter gene based assay; assay type: functional, organism-based, Hepacivirus hominis; details: subtype 3a, Huh-7, 96 h
Hepatitis C virus [10] = experiment: Antiviral activity against HCV genotype 4a expressing wild type NS5B infected in human HuH7 replicon cells assessed as inhibition of viral replication after 4 days by luciferase reporter gene based assay; assay type: functional, organism-based, Hepacivirus hominis; details: subtype 4a, Huh-7, 96 h
Hepatitis C virus [11] = experiment: Antiviral activity against HCV genotype 6a expressing wild type NS5B infected in human HuH7 replicon cells assessed as inhibition of viral replication after 4 days by luciferase reporter gene based assay; assay type: functional, organism-based, Hepacivirus hominis; details: subtype 6a, Huh-7, 96 h
[12] = Prodrug conversion in Beagle dog liver assessed as nucleotide triphosphate level at 5 mg/kg, po administered as single dose measured after 4 hrs by LC-MS/MS analysis; assay type: ADME, organism-based, Canis lupus familiaris; details: in vivo
[13] = Prodrug conversion in Beagle dog liver assessed as nucleotide triphosphate level at 5 mg/kg, po co-dosed with 5 mg/kg sofosbuvir measured after 4 hrs by LC-MS/MS analysis; assay type: ADME, organism-based, Canis lupus familiaris; details: in vivo
Procedure, shortened: (§2)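 Beagle dogs (3 per time point) given single oral prodrug 5 mg/kg in EtOH:PEG-400:Phosal 53 MCT (10:30:60, w/w), cassette-dosed with sofosbuvir 5 mg/kg as internal standard; liver biopsies at 4 or 24 h, flash frozen, triphosphate measured by LC-MS/MS.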

[14] = Prodrug conversion in Beagle dog liver assessed as nucleotide triphosphate level at 5 mg/kg, po administered as single dose measured after 24 hrs by LC-MS/MS analysis; assay type: ADME, organism-based, Canis lupus familiaris; details: in vivo
[15] = Prodrug conversion in Beagle dog liver assessed as nucleotide triphosphate level at 5 mg/kg, po co-dosed with 5 mg/kg sofosbuvir measured after 24 hrs by LC-MS/MS analysis; assay type: ADME, organism-based, Canis lupus familiaris; details: in vivo; procedure, shortened: as §2
[16] = Prodrug conversion in human primary hepatocytes assessed as nucleotide triphosphate level at 100 uM incubated for 4 hrs followed by compound wash-out for 20 hrs and measured following 4 hrs incubation period by LC-MS/MS analysis; assay type: ADME, cell-based, Hepatocyte
Procedure, shortened: (§3)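 Cryopreserved primary human hepatocytes plated ~55,000 viable cells/well on collagen, medium changed after 4–6 h to Williams E maintenance medium with Geltrex 0.35 mg/mL, overnight at 37 °C; prodrug 100 µM for 4 h, then washed; second plate held a further 20 h drug-free; cells washed with ice-cold HBSS, triphosphate measured by LC-MS/MS at 4 or 24 h.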

[17] = Prodrug conversion in human primary hepatocytes assessed as nucleotide triphosphate level at 100 uM incubated for 4 hrs and followed by compound washout for 20 hrs and measured following 24 hrs incubation period by LC-MS/MS analysis; assay type: ADME, cell-based, Hepatocyte; procedure, shortened: as §3
Hepatitis C virus [18] = experiment: Antiviral activity against HCV genotype 1b Con1 over expressing CES1 infected in human HuH7 replicon cells assessed as inhibition of viral replication after 3 days by luciferase reporter gene assay; assay type: functional, organism-based, Hepacivirus hominis; details: subtype 1b Con1, Huh-7, 72 h
[19] = Distribution coefficient, logD of compound by HT-LCMS analysis; assay type: physicochemical; details: octanol/water
[20] = Aqueous solubility of compound in pH 7.4 phosphate buffer; assay type: physicochemical
[21] = Stability in dog plasma assessed as parent compound remaining after 4 hrs; assay type: ADME, cell-free, Canis lupus familiaris; details: read-out: Stability
Procedure, shortened: (§4)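 Prodrug incubated 4 h at 37 °C in dog or human plasma; result given as percent parent remaining.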

[22] = Stability in human plasma assessed as parent compound remaining after 4 hrs; assay type: ADME, cell-free; details: read-out: Stability; procedure, shortened: as §4
[23] = Unbound drug level in dog plasma; assay type: ADME, cell-free, Canis lupus familiaris
[24] = Unbound drug level in human plasma; assay type: ADME, cell-free
[25] = Intrinsic clearance in human hepatocytes; assay type: ADME, cell-based, Hepatocyte; details: read-out: CLH (converted)
Hepatitis C virus [26] = experiment: Potency index, ratio of sofosbuvir EC50 to compound EC50 for HCV genotype 1a H77 infected in human HuH7 replicon cells assessed as inhibition of viral replication after 3 days by luciferase reporter gene assay; assay type: functional, Hepacivirus hominis, subtype 1a H77, Huh-7
Procedure, shortened: (§5)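 Stable subgenomic luciferase-reporter replicon Huh-7 lines, genotype 1a-H77 or 1b-Con1. Test compound and sofosbuvir comparator each run in DMEM with 5% FBS for 3 days. Cells lysed and luciferase activity read. EC50 obtained by nonlinear regression to a 4-parameter logistic equation. Index is sofosbuvir EC50 divided by compound EC50, both from this assay.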

Hepatitis C virus [27] = experiment: Potency index, ratio of sofosbuvir EC50 to compound EC50 for HCV genotype 1b Con1 infected in human HuH7 replicon cells assessed as inhibition of viral replication after 3 days by luciferase reporter gene assay; assay type: functional, Hepacivirus hominis, subtype 1b Con1, Huh-7; procedure, shortened: as §5
[28] = Prodrug conversion in Beagle dog liver assessed as nucleotide triphosphate level at 5 mg/kg, po qd for 4 days and measured at 24 hrs post-last dose by LC-MS/MS analysis; assay type: ADME, organism-based, Canis lupus familiaris; details: in vivo
[29] = Prodrug conversion in Beagle dog liver assessed as nucleotide triphosphate level at 1 mg/kg, po qd for 4 days co-dosed with 5 mg/kg sofosbuvir and measured at 24 hrs post-last dose by LC-MS/MS analysis; assay type: ADME, organism-based, Canis lupus familiaris; details: in vivo
Procedure, shortened: (§6)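 Beagle dogs (3 per time point) dosed orally once daily for 4 days with prodrug (1 or 5 mg/kg) in EtOH:PEG-400:Phosal 53 MCT (10:30:60, w/w) together with sofosbuvir 5 mg/kg; liver biopsy 24 h after final dose, flash frozen, triphosphate by LC-MS/MS.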

[30] = Intrinsic clearance in dog hepatocytes; assay type: ADME, cell-based, Canis lupus familiaris, Hepatocyte; details: read-out: CLH (converted)
[31] = Prodrug conversion in Beagle dog liver assessed as increase in nucleotide triphosphate level at 5 mg/kg, po co-dosed with 5 mg/kg sofosbuvir measured after 24 hrs by LC-MS/MS analysis relative to sofosbuvir; assay type: ADME, organism-based, Canis lupus familiaris; details: in vivo; procedure, shortened: as §2
[32] = Prodrug conversion in human primary hepatocytes assessed as increase in nucleotide triphosphate level at 100 uM incubated for 4 hrs followed by compound wash-out for 20 hrs and measured following 4 hrs incubation period by LC-MS/MS analysis relative to sofosbuvir; assay type: ADME, cell-based, Hepatocyte
[33] = Prodrug conversion in Beagle dog liver assessed as increase in nucleotide triphosphate level at 5 mg/kg, po co-dosed with 5 mg/kg sofosbuvir measured after 4 hrs by LC-MS/MS analysis relative to sofosbuvir; assay type: ADME, organism-based, Canis lupus familiaris; details: in vivo; procedure, shortened: as §2
[34] = Prodrug conversion in Beagle dog liver assessed as nucleotide triphosphate level at 5 mg/kg, po qd for 4 days co-dosed with 5 mg/kg sofosbuvir and measured at 24 hrs post-last dose by LC-MS/MS analysis; assay type: ADME, organism-based, Canis lupus familiaris; details: in vivo; procedure, shortened: as §6

Row | Compound | pEC50 (Hepatitis C virus [1]) | pEC50 (Hepatitis C virus [2]) | Drug metabolism [12] | Drug metabolism [13] | Drug metabolism [14] | Drug metabolism [15] | Drug metabolism [16] | Drug metabolism [17] | pEC50 (Hepatitis C virus [18]) | logD [19] | solubility [20] | remaining at 4 h [21] | remaining at 4 h [22] | fraction unbound [23] | fraction unbound [24] | CLint scaled [25] | Drug metabolism [28] | CLint scaled [30] | fold change (FC) [32] | Drug metabolism [34] | also measured
1 | CC(C)OC(=O)[C@H](C)N[P@](=O)(OC[C@H]1O[C@@H](n2ccc(=O)[nH]c2=O)[C@@](F)(Br)[C@@H]1O)Oc1ccccc1 | 7.25 | 7.02 to 7.06 | 11.5 µM | 7.39 µM | 6.61 µM | 8.87 µM | 192 µM | 91 µM | 7.25 | 3.07 | > 200 µM | 86% | 100% | 0.367 | 0.43 | 257 mL/min/kg | – | – | – | – | CC50 [3]: > 100000 nM; pEC50 (Hepatitis C virus [4]): 7.82; pEC50 (Hepatitis C virus [5]): 6.87; pEC50 (Hepatitis C virus [6]): 6.72; pEC50 (Hepatitis C virus [7]): 6.51; pEC50 (Hepatitis C virus [8]): 7.90; pEC50 (Hepatitis C virus [9]): 7.12; pEC50 (Hepatitis C virus [10]): 7.59; pEC50 (Hepatitis C virus [11]): 7.84; Ratio EC50 (Hepatitis C virus [26]): 2 - 3; Ratio EC50 (Hepatitis C virus [27]): 2 - 3
2 | CCOC(=O)C(C)(C)N[P@](=O)(OC[C@H]1O[C@@H](n2ccc(=O)[nH]c2=O)[C@@](F)(Br)[C@@H]1O)Oc1ccccc1 | 6.59 | 6.36 | 43.3 µM | 7 µM | 42.7 µM | 6.64 µM | 3600 µM | 736 µM | 7.16 | 2.86 | 519 µM (≈ 308 µg/mL) | 100% | 98% | 0.317 | 0.473 | 132 mL/min/kg | 8.18 µM | 123 mL/min/kg | 30 to 40 | – | Drug metabolism [29]: 10.7 µM; fold change (FC) [31]: 5 to 6; fold change (FC) [33]: 5 to 6
3 | CCOC(=O)C(C)(C)N[P@](=O)(OC[C@H]1O[C@@H](n2ccc(=O)[nH]c2=O)[C@](Cl)(Br)[C@@H]1O)Oc1ccccc1 | 6.19 | 6.02 | 8.83 µM | 15.03 µM | 2.1 µM | 5.44 µM | 2818 µM | 203 µM | 6.81 | 3.11 | > 200 µM | 86% | 100% | 0.133 | 0.24 | 268 mL/min/kg | 2.89 µM | 200 mL/min/kg | 30 to 40 | 11.1 µM | –
4 | CCOC(=O)C(C)(C)N[P@@](=O)(OC[C@H]1O[C@@H](n2ccc(=O)[nH]c2=O)[C@](Cl)(Br)[C@@H]1O)Oc1ccccc1 | 5.57 | 5.59 | 7.21 µM | 5.35 µM | 2.64 µM | 4.03 µM | – | – | – | 3.07 | > 200 µM | 100% | 92% | 0.187 | 0.31 | 155 mL/min/kg | 1.43 µM | 98.3 mL/min/kg | – | 6.05 µM | –
